≈ marks a conversion by molar mass, not a printed value. Calls of active or inactive are those of the source. The rule behind the calls is not given here.
What was measured:
[1] = molecular target: Receptor tyrosine-protein kinase erbB-2 (Homo sapiens) (UniProt P04626); test: Inhibition of ERBB2 (unknown origin) using biotinylated peptide as substrate at 10 uM by TR-FRET assay
[2] = molecular target: Serine/threonine-protein kinase MARK2 (Homo sapiens, UniProt Q7KZI7); test: Binding affinity to MARK2 in SILAC-labeled human MDA-MB-231 cells lysate by mass spectrometry based kinAffinity assay; format: subcellular
Sequence of Serine/threonine-protein kinase MARK2 (Q7KZI7 whole entry): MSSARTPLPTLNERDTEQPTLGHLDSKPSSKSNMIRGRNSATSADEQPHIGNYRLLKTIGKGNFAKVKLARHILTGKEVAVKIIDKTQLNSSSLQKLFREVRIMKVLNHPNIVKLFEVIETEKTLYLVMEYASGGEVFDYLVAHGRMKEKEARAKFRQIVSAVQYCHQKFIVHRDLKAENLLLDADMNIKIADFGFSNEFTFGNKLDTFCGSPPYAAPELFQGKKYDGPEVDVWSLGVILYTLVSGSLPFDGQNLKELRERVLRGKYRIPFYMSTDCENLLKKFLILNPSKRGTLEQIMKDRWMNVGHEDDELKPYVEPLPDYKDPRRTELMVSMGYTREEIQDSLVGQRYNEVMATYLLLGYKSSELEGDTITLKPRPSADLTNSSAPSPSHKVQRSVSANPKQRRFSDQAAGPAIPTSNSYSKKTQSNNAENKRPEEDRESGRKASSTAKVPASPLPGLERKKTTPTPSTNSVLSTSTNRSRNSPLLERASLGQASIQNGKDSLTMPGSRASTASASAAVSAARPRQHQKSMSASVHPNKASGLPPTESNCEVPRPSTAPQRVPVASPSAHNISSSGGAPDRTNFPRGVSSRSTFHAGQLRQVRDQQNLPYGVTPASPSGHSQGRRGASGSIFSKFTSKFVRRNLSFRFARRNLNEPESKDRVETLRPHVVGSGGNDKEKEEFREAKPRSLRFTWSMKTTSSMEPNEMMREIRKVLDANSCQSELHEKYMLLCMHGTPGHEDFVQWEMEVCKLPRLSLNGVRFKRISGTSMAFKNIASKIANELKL
In short: (§1)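 Chemical proteomics: MDA-MB-231 lysate bound to matrix of immobilized broad kinase inhibitors at several densities (BC50), then competed with increasing free compound (CC50); proteins quantified by mass spectrometry, Kd via Cheng-Prusoff. Two competition formats run in parallel to check equilibrium.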

[3] = molecular target: T1, Tyrosine-protein kinase receptor UFO (Homo sapiens, UniProt P30530); test: Binding affinity to AXL in SILAC-labeled human MDA-MB-231 cells lysate by mass spectrometry based kinAffinity assay; format: subcellular
T1 sequence (P30530 whole entry): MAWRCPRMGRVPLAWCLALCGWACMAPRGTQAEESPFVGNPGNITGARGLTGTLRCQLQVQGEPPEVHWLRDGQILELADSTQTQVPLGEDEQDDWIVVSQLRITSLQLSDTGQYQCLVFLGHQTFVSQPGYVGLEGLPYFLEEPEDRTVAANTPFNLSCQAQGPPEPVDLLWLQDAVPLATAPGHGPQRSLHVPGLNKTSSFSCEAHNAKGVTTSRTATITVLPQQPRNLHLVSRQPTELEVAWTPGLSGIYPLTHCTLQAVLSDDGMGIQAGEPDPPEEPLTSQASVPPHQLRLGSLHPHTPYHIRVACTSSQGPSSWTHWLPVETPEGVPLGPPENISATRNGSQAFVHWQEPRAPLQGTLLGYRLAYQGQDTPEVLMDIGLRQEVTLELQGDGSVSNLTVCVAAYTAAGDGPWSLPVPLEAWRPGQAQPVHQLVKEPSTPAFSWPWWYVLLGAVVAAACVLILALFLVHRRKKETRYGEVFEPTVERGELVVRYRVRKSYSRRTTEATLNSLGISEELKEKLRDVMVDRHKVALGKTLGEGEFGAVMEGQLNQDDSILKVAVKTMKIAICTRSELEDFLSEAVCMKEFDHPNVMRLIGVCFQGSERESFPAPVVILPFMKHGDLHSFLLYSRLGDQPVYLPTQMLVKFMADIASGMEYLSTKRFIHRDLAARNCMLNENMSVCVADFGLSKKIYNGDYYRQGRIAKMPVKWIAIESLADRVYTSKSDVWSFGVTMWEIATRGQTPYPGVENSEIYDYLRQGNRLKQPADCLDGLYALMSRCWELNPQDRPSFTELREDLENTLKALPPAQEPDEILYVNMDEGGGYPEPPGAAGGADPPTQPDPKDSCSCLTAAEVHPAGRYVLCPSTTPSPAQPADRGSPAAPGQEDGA
In short: as §1

[4] = molecular target: Tyrosine-protein kinase Lyn (Homo sapiens, UniProt P07948); test: Binding affinity to LYN in SILAC-labeled human MDA-MB-231 cells lysate by mass spectrometry based kinAffinity assay; format: subcellular
Sequence of Tyrosine-protein kinase Lyn (P07948 whole entry): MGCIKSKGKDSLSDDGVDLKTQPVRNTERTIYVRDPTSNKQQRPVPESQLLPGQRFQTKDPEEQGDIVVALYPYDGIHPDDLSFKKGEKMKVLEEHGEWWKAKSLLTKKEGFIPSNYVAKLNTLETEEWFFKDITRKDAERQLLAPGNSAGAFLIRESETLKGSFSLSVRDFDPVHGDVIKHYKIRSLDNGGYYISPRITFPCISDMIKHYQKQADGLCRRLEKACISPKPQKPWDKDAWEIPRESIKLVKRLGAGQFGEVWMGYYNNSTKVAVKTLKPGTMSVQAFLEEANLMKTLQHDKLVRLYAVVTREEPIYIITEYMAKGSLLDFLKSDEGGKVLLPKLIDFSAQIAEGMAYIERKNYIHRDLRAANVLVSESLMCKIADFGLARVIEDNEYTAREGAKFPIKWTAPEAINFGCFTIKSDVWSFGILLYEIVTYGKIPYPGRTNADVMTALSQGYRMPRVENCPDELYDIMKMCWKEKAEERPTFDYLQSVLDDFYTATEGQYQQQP
In short: as §1

[5] = molecular target: Receptor-interacting serine/threonine-protein kinase 2 (Homo sapiens, UniProt O43353); test: Binding affinity to RIPK2 in SILAC-labeled human MDA-MB-231 cells lysate by mass spectrometry based kinAffinity assay; format: subcellular
In short: (§2)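 MDA-MB-231 lysate applied to KinAffinity matrix of immobilized broadband kinase inhibitors at graded densities to obtain BC50 per target. Competition then run with increasing free compound to give CC50; Kd derived by Cheng-Prusoff. Two competition experiments in parallel to check equilibrium, one with lysate pre-incubated with compound before adding matrix. Quantitation by mass spectrometry.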

Aurora kinase B = Aurora kinase B (Homo sapiens, UniProt Q96GD4); test: Binding affinity to AURKB in SILAC-labeled human MDA-MB-231 cells lysate by mass spectrometry based kinAffinity assay; format: subcellular
Sequence of Aurora kinase B (Q96GD4 whole entry): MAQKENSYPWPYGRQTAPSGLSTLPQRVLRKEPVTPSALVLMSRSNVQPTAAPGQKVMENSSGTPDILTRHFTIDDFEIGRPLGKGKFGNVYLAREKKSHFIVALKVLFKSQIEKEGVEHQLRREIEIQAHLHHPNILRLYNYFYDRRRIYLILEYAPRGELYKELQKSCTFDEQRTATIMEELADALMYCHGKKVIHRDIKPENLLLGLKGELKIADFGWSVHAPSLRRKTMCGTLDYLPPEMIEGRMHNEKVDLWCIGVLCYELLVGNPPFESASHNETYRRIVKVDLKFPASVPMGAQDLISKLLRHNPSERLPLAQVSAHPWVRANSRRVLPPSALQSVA
In short: as §1

[6] = molecular target: Tyrosine-protein kinase Fer (Homo sapiens, UniProt P16591); test: Binding affinity to FER in SILAC-labeled human MDA-MB-231 cells lysate by mass spectrometry based kinAffinity assay; format: subcellular
Sequence of Tyrosine-protein kinase Fer (P16591 whole entry): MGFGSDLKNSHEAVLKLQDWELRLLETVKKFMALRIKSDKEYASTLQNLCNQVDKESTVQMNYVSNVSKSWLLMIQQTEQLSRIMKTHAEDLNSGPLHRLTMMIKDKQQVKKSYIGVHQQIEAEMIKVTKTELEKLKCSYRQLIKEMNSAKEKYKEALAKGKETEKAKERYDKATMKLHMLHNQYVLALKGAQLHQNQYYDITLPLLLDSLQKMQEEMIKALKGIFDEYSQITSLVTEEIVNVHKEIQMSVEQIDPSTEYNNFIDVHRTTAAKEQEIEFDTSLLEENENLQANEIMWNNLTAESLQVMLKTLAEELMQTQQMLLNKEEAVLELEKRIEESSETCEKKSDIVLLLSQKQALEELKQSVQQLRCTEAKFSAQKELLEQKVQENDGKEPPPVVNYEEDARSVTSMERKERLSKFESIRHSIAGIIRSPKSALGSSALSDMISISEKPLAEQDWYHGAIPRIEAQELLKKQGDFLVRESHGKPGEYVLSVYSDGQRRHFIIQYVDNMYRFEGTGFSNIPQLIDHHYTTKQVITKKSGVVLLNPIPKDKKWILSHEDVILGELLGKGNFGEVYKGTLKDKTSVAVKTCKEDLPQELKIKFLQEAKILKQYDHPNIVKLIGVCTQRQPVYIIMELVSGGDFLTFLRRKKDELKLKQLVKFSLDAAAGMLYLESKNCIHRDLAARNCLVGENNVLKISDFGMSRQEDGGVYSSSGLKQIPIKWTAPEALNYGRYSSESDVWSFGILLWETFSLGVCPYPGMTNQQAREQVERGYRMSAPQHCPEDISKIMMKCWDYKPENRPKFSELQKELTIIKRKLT
In short: as §1

[7] = molecular target: 5'-AMP-activated protein kinase subunit gamma-2 (Homo sapiens, UniProt Q9UGJ0); test: Binding affinity to PRKAG2 in SILAC-labeled human MDA-MB-231 cells lysate by mass spectrometry based kinAffinity assay; format: subcellular
Sequence of 5'-AMP-activated protein kinase subunit gamma-2 (Q9UGJ0 whole entry): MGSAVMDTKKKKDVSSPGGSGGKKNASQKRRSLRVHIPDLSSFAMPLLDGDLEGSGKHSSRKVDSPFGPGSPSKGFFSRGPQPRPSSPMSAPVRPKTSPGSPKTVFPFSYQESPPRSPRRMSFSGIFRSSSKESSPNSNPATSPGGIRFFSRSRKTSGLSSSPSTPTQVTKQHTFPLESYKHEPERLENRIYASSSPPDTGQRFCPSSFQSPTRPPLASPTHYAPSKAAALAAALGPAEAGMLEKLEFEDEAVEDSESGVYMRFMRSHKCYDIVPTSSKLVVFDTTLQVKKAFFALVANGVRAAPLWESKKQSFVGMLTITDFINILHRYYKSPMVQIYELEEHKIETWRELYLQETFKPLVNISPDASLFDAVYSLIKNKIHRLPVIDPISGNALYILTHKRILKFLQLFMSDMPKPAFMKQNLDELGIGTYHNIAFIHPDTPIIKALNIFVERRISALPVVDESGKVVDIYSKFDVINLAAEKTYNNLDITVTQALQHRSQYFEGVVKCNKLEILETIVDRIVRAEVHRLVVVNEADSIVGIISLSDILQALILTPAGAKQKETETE
In short: as §2

[8] = molecular target: Serine/threonine-protein kinase 4 (Homo sapiens, UniProt Q13043); test: Binding affinity to MST1 in SILAC-labeled human MDA-MB-231 cells lysate by mass spectrometry based kinAffinity assay; format: subcellular
Sequence of Serine/threonine-protein kinase 4 (Q13043 whole entry): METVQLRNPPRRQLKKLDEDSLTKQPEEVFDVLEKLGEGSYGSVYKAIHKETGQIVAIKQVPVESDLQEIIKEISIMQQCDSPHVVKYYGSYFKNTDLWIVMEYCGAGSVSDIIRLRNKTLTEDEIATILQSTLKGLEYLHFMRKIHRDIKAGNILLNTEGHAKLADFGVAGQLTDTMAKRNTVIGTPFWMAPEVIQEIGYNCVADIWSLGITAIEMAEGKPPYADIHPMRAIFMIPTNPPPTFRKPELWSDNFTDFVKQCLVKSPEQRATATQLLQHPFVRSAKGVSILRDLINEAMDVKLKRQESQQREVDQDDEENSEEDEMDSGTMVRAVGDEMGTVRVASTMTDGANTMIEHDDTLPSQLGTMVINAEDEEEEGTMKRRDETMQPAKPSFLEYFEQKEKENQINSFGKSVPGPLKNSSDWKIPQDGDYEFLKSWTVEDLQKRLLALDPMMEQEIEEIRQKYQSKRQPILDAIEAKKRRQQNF
In short: as §2

[9] = molecular target: Serine/threonine-protein kinase SIK2 (Homo sapiens, UniProt Q9H0K1); test: Binding affinity to QIK in SILAC-labeled human MDA-MB-231 cells lysate by mass spectrometry based kinAffinity assay; format: subcellular
Sequence of Serine/threonine-protein kinase SIK2 (Q9H0K1 whole entry): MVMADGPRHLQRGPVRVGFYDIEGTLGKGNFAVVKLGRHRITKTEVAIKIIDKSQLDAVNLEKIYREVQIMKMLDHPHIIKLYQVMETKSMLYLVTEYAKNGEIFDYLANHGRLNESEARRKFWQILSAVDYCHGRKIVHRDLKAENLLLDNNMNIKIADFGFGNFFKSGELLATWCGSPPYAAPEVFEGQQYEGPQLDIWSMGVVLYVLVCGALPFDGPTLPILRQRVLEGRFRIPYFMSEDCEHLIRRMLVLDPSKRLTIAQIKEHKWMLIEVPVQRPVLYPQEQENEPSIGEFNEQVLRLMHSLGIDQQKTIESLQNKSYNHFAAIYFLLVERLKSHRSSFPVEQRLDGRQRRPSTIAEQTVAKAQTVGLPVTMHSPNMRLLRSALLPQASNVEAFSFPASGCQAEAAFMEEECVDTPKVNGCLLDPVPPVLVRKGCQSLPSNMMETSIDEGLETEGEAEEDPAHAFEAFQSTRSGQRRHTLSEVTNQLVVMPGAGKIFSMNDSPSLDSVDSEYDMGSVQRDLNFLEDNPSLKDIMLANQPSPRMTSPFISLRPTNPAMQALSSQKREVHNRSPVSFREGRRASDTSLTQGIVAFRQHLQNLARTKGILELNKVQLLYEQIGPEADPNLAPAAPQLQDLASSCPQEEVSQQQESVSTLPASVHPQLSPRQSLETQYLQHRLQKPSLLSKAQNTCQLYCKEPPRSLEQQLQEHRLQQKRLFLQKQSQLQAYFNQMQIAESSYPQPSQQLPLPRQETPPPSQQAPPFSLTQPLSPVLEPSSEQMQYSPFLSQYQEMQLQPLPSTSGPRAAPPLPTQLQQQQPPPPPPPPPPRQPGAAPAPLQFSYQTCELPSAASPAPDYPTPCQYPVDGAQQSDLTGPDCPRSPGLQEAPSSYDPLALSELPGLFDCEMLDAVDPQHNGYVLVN
In short: as §2

[10] = molecular target: Dual specificity mitogen-activated protein kinase kinase 2 (Homo sapiens, UniProt P36507); test: Binding affinity to MAP2K2 in SILAC-labeled human MDA-MB-231 cells lysate by mass spectrometry based kinAffinity assay; format: subcellular
Sequence of Dual specificity mitogen-activated protein kinase kinase 2 (P36507 whole entry): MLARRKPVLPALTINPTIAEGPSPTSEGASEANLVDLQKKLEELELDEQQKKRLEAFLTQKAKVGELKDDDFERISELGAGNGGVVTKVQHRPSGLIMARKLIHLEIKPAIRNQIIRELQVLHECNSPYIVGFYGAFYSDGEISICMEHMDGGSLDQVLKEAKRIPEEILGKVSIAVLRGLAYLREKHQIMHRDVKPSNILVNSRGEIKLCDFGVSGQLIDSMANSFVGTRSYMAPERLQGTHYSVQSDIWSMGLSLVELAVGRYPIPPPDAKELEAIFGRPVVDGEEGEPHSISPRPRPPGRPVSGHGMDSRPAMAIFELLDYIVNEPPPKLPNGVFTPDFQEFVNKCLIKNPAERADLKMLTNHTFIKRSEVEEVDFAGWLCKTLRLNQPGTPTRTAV
In short: as §1

[11] = molecular target: Enoyl-CoA hydratase, mitochondrial (Homo sapiens, UniProt P30084); test: Binding affinity to ECHS1 in SILAC-labeled human MDA-MB-231 cells lysate by mass spectrometry based kinAffinity assay; format: subcellular
In short: as §1

[12] = Solubility of the compound […] after 24 hrs by UV-based HPLC analysis; format: physicochemical; settings: DMSO
In short: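 Solubility in water: DMSO stock aliquots diluted into water, shaken 24 h at room temperature, filtered through 0.45 µm nylon, then quantified by HPLC-UV with a C18 column and 70% ACN. Run in triplicate.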

[13] = Apparent permeability from apical to basolateral side in human Caco2 cells at 10 uM after 2 hrs by LC-MS/MS analysis; format: ADME, cell-based; settings: Caco-2
In short: (§3)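 Caco-2 cells differentiated three weeks in 96-well format, monolayer integrity checked by Lucifer yellow transport. Compound at 10 µM for 2 h; apical buffer HBSS/10 mM HEPES/glucose pH 6.5 with 100 µM Lucifer yellow, basolateral buffer pH 7.4. Papp = (dQ/dt)/C0A; efflux ratio Papp(B→A)/Papp(A→B).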

[14] = Apparent permeability from basolateral to apical side in human Caco2 cells at 10 uM after 2 hrs by LC-MS/MS analysis; format: ADME, cell-based; settings: Caco-2
In short: as §3

[15] = Protein binding in human plasma; format: ADME, cell-free; settings: read-out: PPB (converted)
[16] = AUC (0 to infinity) in mouse at 1 to 2 mg/kg, iv by LC/MS/MS analysis; format: ADME, organism-based; settings: in vivo
In short: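 Male ICR mice (27 ± 5 g, n = 3) dosed iv via tail vein at 2 or 1 mg/kg in 30% PEG400/5% ethanol in water. Jugular blood (0.3 mL, heparin) sampled at set times over 24 h or more; plasma separated, acetonitrile-precipitated, drug quantified by LC/MS/MS; parameters from noncompartmental-type software estimation.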

[17] = Apparent half-life of the terminal disposition phase in mouse at 3 mg/kg, iv by LC/MS/MS analysis; settings: in vivo, read-out: t1/2 lambda z (converted)
[18] = molecular target: Delta(3,5)-Delta(2,4)-dienoyl-CoA isomerase, mitochondrial (Homo sapiens, UniProt Q13011); test: Binding affinity to ECH1 in SILAC-labeled human MDA-MB-231 cells lysate by mass spectrometry based kinAffinity assay; format: subcellular
In short: as §1

inhibition [1]	Kd(free) [2] [µM]	Kd(free) [3] [µM]	Kd(free) [4] [µM]	Kd(free) [5] [µM]	Kd(free) (Aurora kinase B) [µM]	Kd(free) [6] [µM]	Kd(free) [7] [µM]	Kd(free) [8] [µM]	Kd(free) [9] [µM]	Kd(free) [10] [µM]	Kd(free) [11] [µM]	Kd(free) [18] [µM]	Structure (SMILES)	solubility at 24 h [12] [µM]	Papp A→B at 2 h, 10 µM [13] [×10⁻⁶ cm/s]	Papp B→A at 2 h, 10 µM [14] [×10⁻⁶ cm/s]	fraction unbound [15]	AUC(0-inf) [16] [ng·h/mL]	half-life [17] [min]
Active	–	–	–	–	–	–	–	–	–	–	–	–	COc1cc2c(Oc3ccc(NS(=O)(=O)c4ccccc4C(F)(F)F)cc3F)ccnc2cc1OCCCN1CCN(C)CC1	–	–	–	–	–	–
–	7.086	0.006	0.011	0.017	0.034	0.304	2.296	2.08	3.545	8.852	9.237	–	COc1cc2c(Oc3ccc(NS(=O)(=O)c4c(F)cccc4F)cc3F)ccnc2cc1OCCCN1CCN(C)CC1	–	–	–	–	–	–
–	–	–	–	–	–	–	–	–	–	–	–	–	COc1cc2c(Oc3ccc(NS(=O)(=O)c4cc(F)ccc4F)cc3F)ccnc2cc1OCCCN1CCCC(C)C1 (stereo not given)	18 (≈ 11.1 µg/mL)	2.4	14.6	0.015	1400	510
–	4.455	0.015	0.029	0.043	> 0.069	0.679	1.078	2.433	4.518	6.917	–	2.857	COc1cc2c(Oc3ccc(NS(=O)(=O)c4cc(F)ccc4F)cc3F)ccnc2cc1OCCCN1CCN(C)CC1	68.8 (≈ 42.4 µg/mL)	7.4	17	0.009	2650	1120
